Where “and” joins values, the source holds several entries; their conditions need not be identical. Equal values may be shown once.
Experiments:
S9 [1] = assay: (§1) Activity expressed as no. of revertants per plate in strain TA1535 with and without hamster S9 cells (3 mg/plate) at the dose of 1 ug; type: functional, Cricetulus griseus
S9 [2] = assay: (§2) Activity expressed as no. of revertants per plate in strain TA1535 with and without hamster S9 cells (3 mg/plate) at the dose of 2.5 ug; type: functional, Cricetulus griseus
S9 [3] = assay: (§3) Activity expressed as no. of revertants per plate in strain TA1535 with hamster S9 cells (3 mg/plate); type: functional, Cricetulus griseus
S9 [4] = assay: (§4) Activity expressed as no. of revertants per plate in strain TA1535 with and without hamster S9 cells (3 mg/plate) at the dose of 10 ug; type: functional, Cricetulus griseus
S9 [5] = assay: Activity expressed as no. of revertants per plate in strain TA1535 with and without hamster S9 cells (3 mg/plate) at the dose of 25 ug; type: functional, Cricetulus griseus
S9 [6] = assay: (§5) Activity expressed as no. of revertants per plate in strain TA1535 with and without hamster S9 cells (3 mg/plate) at the dose of 5 ug; type: functional, Cricetulus griseus
S9 [7] = assay: Activity expressed as no. of revertants per plate in strain TA1535 with and without hamster S9 cells (3 mg/plate) at the dose of 100 ug; type: functional, Cricetulus griseus
S9 [8] = assay: (§6) Activity expressed as no. of revertants per plate in strain TA1535 with and without hamster S9 cells (3 mg/plate) at the dose of 250 ug; type: functional, Cricetulus griseus
S9 [9] = assay: Activity expressed as no. of revertants per plate in strain TA1535 without hamster S9 cells (3 mg/plate) at the dose of 50 ug; type: functional, Cricetulus griseus
How it was run: (§7)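 Ames plate incorporation test in Salmonella TA1535 (base-pair substitution detector), with or without Aroclor 1254-induced hamster S9 mix (3 mg/plate). Doses span a 10-point range of 1–1000 μg/plate. At least two independent dose-response studies, each on duplicate plates; mean revertants per plate reported. Counts are significant when above twice the historical or twice the current control mean, whichever is greater.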

S9 [10] = assay: Activity expressed as no. of revertants per plate in strain TA1535 without hamster S9 cells (3 mg/plate) at the dose of 250 ug; type: functional, Cricetulus griseus; how it was run: as §7
Salmonella typhimurium = assay: Activity expressed as no. of revertants per plate in Salmonella Typhimurium TA1535 with and without hamster S9 cells (3 mg/plate) at the dose of 50 ug; type: functional, Salmonella enterica subsp. enterica serovar Typhimurium
S9 [11] = assay: Activity expressed as no. of revertants per plate in strain TA1535 with and without hamster S9 cells (3 mg/plate) at the dose of 1000 ug; type: functional, Cricetulus griseus
S9 [12] = assay: (§8) Activity expressed as no. of revertants per plate in strain TA1535 with and without hamster S9 cells (3 mg/plate) at the dose of 500 ug; type: functional, Cricetulus griseus
S9 [13] = assay: as §6; type: functional, Cricetulus griseus; how it was run: as §7; remark: listed apart in the source
S9 [14] = assay: as §8; type: functional, Cricetulus griseus; how it was run: as §7; remark: listed apart in the source
S9 [15] = assay: as §2; type: functional, Cricetulus griseus; how it was run: as §7; remark: listed apart in the source
S9 [16] = assay: as §5; type: functional, Cricetulus griseus; how it was run: as §7; remark: listed apart in the source
S9 [17] = assay: as §3; type: functional, Cricetulus griseus; how it was run: as §7; remark: listed apart in the source
S9 [18] = assay: as §4; type: functional, Cricetulus griseus; how it was run: as §7; remark: listed apart in the source
S9 [19] = assay: as §8; type: functional, Salmonella enterica subsp. enterica serovar Typhimurium; how it was run: as §7
S9 [20] = assay: as §1; type: functional, Cricetulus griseus; how it was run: as §7; remark: listed apart in the source

| Compound | Activity (S9 [1]) | Activity (S9 [2]) | Activity (S9 [3]) | Activity (S9 [4]) | Activity (S9 [5]) | Activity (S9 [6]) | Activity (S9 [7]) | Activity (S9 [8]) | other results |
| --- | --- | --- | --- | --- | --- | --- | --- | --- | --- |
| CN(Cc1ccc(C#N)cc1)N=O | 25 and 14 | 26 and 19 | 21 and 13 | 23 and 32 | 29 and 45 | 29 | – | – | – |
| COc1ccc(CN(C)N=O)cc1 | 10 and 13 | 21 and 19 | 11 and 8 | 24 and 14 | 18 and 17 | 15 and 10 | 15 and 44 | 56 | Activity (S9 [9]): 19; Activity (S9 [10]): 20; Activity (Salmonella typhimurium): 11 and 26 |
| CN(Cc1ccc(C(=O)O)cc1)N=O | 12 and 8 | 12 and 6 | 11 and 6 | – | 6 and 4 | 13 and 6 | 13 and 10 | 15 and 7 | Activity (S9 [11]): 14 and 9; Activity (Salmonella typhimurium): 8 and 5 and 10 and 7; Activity (S9 [12]): 10 and 8 |
| CN(Cc1ccccc1)N=O | 14 and 21 | 18 and 24 | 14 and 20 | 12 | 18 and 24 | 15 and 24 | 17 and 44 | 23 and 58 | – |
| CN(Cc1ccc(F)cc1)N=O | 15 and 8 | 16 and 7 | 14 and 6 | 13 and 8 | 13 and 17 | 12 and 10 | – | 39 | Activity (S9 [13]): 17; Activity (S9 [11]): 16; Activity (S9 [12]): 21 and 50 |
| CN(Cc1ccc([N+](=O)[O-])cc1)N=O | 17 and 11 | 18 and 15 | 13 and 9 | 10 and 12 | 13 and 27 | 14 and 11 | – | – | – |
| CN(Cc1ccc(Cl)cc1)N=O | – | – | 13 | – | – | – | – | – | Activity (S9 [14]): 10; Activity (S9 [15]): 18 and 15; Activity (S9 [16]): 20 and 17; Activity (S9 [17]): 19; Activity (S9 [18]): 12 and 32; Activity (S9 [19]): 913; Activity (S9 [20]): 13 and 9 |

Reference: ChEMBL document CHEMBL1122338, “Mutagenicity and chemistry of N-nitroso-N-(p-substituted-benzyl)methylamines” (1983)
